Measured values reported in article PMC9661475 (Journal of Medicinal Chemistry, 2022).
Each block holds one molecule with its values, some of them ahead of it.

Assays:
[1] = tested on: EV-D68 strain STL-2014-12; experiment: CPE reduction assay, EV-D68 STL-2014-12 in RD cells; format: cell-based, Enterovirus D68; conditions: for anti-EV-D68 activity: running text on series 1 SAR; for EC50: Enterovirus D, EVD68, RD, CPE assay, anti-EV-D68 activity
EV-D68 VP1 expression [2] = experiment: Western blot assay of viral VP1 in RD cells; format: cell-based, Enterovirus D68; conditions: EV-D68-infected RD cells, MOI 0.01, 12 hpi
How it was run: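 RD cells (8.0 × 10^4 per well) were seeded and infected after 24 h with EV-D68 at MOI 0.01, with gradient-diluted test compound or DMSO, for 1.5 h. Cells were lysed in RIPA at 12 hpi. Equal protein was run on 10% SDS-PAGE, transferred to PVDF and blocked with 5% skim milk. Blots were probed with anti-EV-D68 and tubulin antibodies, then HRP secondaries, with ECL detection.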

EV-D68 [3] = experiment: Plaque formation assay in RD cells; format: cell-based, Enterovirus D68; conditions: concentration of 1 μM
How it was run: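 RD cells grown overnight received serially diluted virus stock plus test compound for 1.5 h. The supernatant was then removed and replaced with a 2× DMEM overlay containing 2% low-melting agarose.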

[4] = Pharmacokinetic study in SD rats; format: in vivo; conditions: male, rat, plasma, iv, 1 mg/kg
How it was run: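 Male SD rats (6–9 or 6–8 weeks old, depending on compound; n = 3) received a single iv dose of 1 mg/kg. The vehicle was 5% DMSO/5% Solutol HS-15/90% water or 5% DMSO/95% HP-β-CD in water. Jugular blood was taken into heparin at 0.083, 0.25, 0.5, 1, 2, 4, 6 and 24 h. Plasma, obtained by centrifugation at about 4 °C, was assayed by LC-MS/MS.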

EV-D68 VP1 expression [5] = experiment: Immunofluorescence assay of viral VP1 in RD cells; format: cell-based, Enterovirus D68; conditions: EV-D68-infected RD cells, MOI 1, 12 h
How it was run: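 RD cells were infected with EV-D68 at MOI 1 in the presence of test compound for 12 h. They were then fixed with 4% formaldehyde for 30 min, permeabilized with 0.1% Triton X-100 for 30 min and blocked with 5% bovine serum. Staining used rabbit anti-VP1 with an Alexa-546 secondary and 1 μM Hoechst33342 for nuclei, followed by fluorescence microscopy imaging.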

EV-D68 [6] = experiment: Time of drug addition assay; format: cell-based, Enterovirus D68; conditions: 2 μM, RD cells, 0.01 MOI, viral load by qRT-PCR
EV-D68 virions [7] = experiment: Particle stability thermal release assay; parameters: species or system Enterovirus D68; conditions: 10 μg/mL, 1.5 μg purified EV-D68, SYTO9
How it was run: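 Test compound (10 μg/mL) or DMSO was mixed with 1.5 μg EV-D68 and SYTO9 nucleic-acid dye, at 5% DMSO. The mixture was held at 33 °C for 15 min, then ramped from 25 to 99 °C. Fluorescence was recorded in triplicate at 1 °C steps, and melting temperature was taken from the negative first-derivative curve.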

EV-D68 virions [8] = experiment: Thermoprotection assay; parameters: species or system Enterovirus D68; conditions: 12.5 μM, heated 2 min, TCID50
How it was run: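 Virus (2 × 10^6 PFU/ml) was preincubated with test compound (12.5 μM) or DMSO for 30 min at 33 °C. It was then heated for 2 min at 37–59 °C and rapidly cooled to 4 °C. Residual titre was measured by TCID50 on RD cells: 10-fold virus dilutions, CPE scored after 72 h, Reed–Muench calculation.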

[9] = Liver microsome stability assay, human; format: in vitro ADME; conditions: liver microsomes
How it was run: (§1)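 Test compound (1 μM final) was incubated at 37 °C with rat, beagle dog or human liver microsomes (0.5 mg/mL protein) and 1 mM NADPH, with a parallel no-NADPH control. Aliquots were quenched at 0, 5, 15, 30 and 60 min in solution containing internal standard, centrifuged at 4 °C and analysed by LC-MS/MS. t1/2 and intrinsic clearance were derived from compound depletion.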

[10] = Liver microsome stability assay, rat; format: in vitro ADME; conditions: liver microsomes
How it was run: as §1

[11] = Liver microsome stability assay, dog; format: in vitro ADME; conditions: beagle, liver microsomes
How it was run: as §1

various EV-D68 strains = experiment: CPE assay, various EV-D68 strains; format: cell-based; conditions: Enterovirus D, EVD68
How it was run: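 RD cells (DMEM, 10% FBS, 37 °C, 5% CO2) were seeded at 1.5 × 10^4/well and grown for 24 h. They were infected with 100 TCID50 of strain STL-2014-12, US/KY/14-18953, US/MO/14-18947 or Fermon, plus test compound in 3-fold dilutions (0.01–200 μM) or DMSO, for 72 h at 37 °C. ATP was read by CellTiter-Glo luminescence and normalised to uninfected and infected controls. EC50 is the concentration giving a 50% ATP increase.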

SMILES: CCOC(=O)c1cnc2ccc(-c3ccc(C(N)=O)cc3)cc2c1 [Compound 18, Ethyl 6-(4-Carbamoylphenyl)quinoline-3-carboxylate]
anti-EV-D68 activity [1]: inactivation

SMILES: CCOC(=O)c1cnc2ccc(-c3cn[nH]c3)cc2c1 [Compound 17, Ethyl 6-(1H-Pyrazol-4-yl)quinoline-3-carboxylate]
anti-EV-D68 activity [1]: complete loss of activity

SMILES: Cc1cc(CCCOc2c(C)cc(-c3noc(C(F)(F)F)n3)cc2C)on1 [Pleconaril, pleconaril, reference compound]
antiviral activity, drug added after 1 hpi (phases II and IV) (EV-D68 [6]): same experimental results | antiviral activity, drug added at 0–1 h (phase I) and 0–14 h (phase III) (EV-D68 [6]): same experimental results | protection against viral particles (PaSTRy) (EV-D68 virions [7]): almost no protection | thermal inactivation of virus at 55 °C (EV-D68 virions [8]): significantly reduce the thermal inactivation

SMILES: Cl.Nc1ccc(-c2ccc3ncc(-c4noc(C(F)(F)F)n4)cc3c2)cc1 [19·HCl, 4-(3-(5-(Trifluoromethyl)-1,2,4-oxadiazol-3-yl)quinolin-6-yl)aniline Hydrochloride]
expression level of viral VP1 (EV-D68 VP1 expression [2]): significantly inhibited the expression level of viral VP1 in a dose-dependent manner | replication of EV-D68 virus particles (plaque formation) (EV-D68 [3]): significantly inhibited the replication of EV-D68 virus particles | expression level of viral VP1 (EV-D68 VP1 expression [5]): significantly inhibited the expression level of viral VP1 in a dose-dependent manner

SMILES: CCOC(=O)c1cnc2ccc(-c3cccc(N)c3)cc2c1 [Compound 11, Ethyl 6-(3-Aminophenyl)quinoline-3-carboxylate]
EC50 [1]: > 10 µM

Continued, in another order:

clearance at 24 h [4]: 106 ± 10 mL/min/kg
SMILES: CCc1nc(-c2cnc3ccc(-c4ccc(N)cc4)cc3c2)no1.Cl [Compound 21·HCl, 4-(3-(5-Ethyl-1,2,4-oxadiazol-3-yl)quinolin-6-yl)aniline Hydrochloride]
expression level of viral VP1 (EV-D68 VP1 expression [2]): significantly inhibited the expression level of viral VP1 in a dose-dependent manner | replication of EV-D68 virus particles (plaque formation) (EV-D68 [3]): significantly inhibited the replication of EV-D68 virus particles | expression level of viral VP1 (EV-D68 VP1 expression [5]): significantly inhibited the expression level of viral VP1 in a dose-dependent manner

EC50 [1]: > 10 µM
SMILES: CCCc1ccc(-c2ccc3ncc(C(=O)OCC)cc3c2)cc1 [Compound 10, Ethyl 6-(4-Propylphenyl)quinoline-3-carboxylate]

CLint scaled at 1 h, 1 µM [9]: 10.8 mL/min/kg | CLint scaled at 1 h, 1 µM [10]: 61.2 mL/min/kg | CLint scaled at 1 h, 1 µM [11]: 116 mL/min/kg | EC50 (various EV-D68 strains): 0.05 to 0.1 µM | clearance at 24 h [4]: 64 ± 13.1 mL/min/kg
SMILES: Nc1ccc(-c2ccc3ncc(-c4noc(C(F)(F)F)n4)cc3c2)cc1 [Compound 19, 4-(3-(5-(Trifluoromethyl)-1,2,4-oxadiazol-3-yl)quinolin-6-yl)aniline]
antiviral activity, drug added after 1 hpi (phases II and IV) (EV-D68 [6]): antiviral activity disappeared | antiviral activity, drug added at 0–1 h (phase I) and 0–14 h (phase III) (EV-D68 [6]): significant antiviral activity | increase in antiviral potency compared to compound 15 ([1]; EC50 ratio, STL-2014-12): ~10 fold | thermal inactivation of virus at 55 °C (EV-D68 virions [8]): significantly reduce the thermal inactivation | virus activity at 57 °C (EV-D68 virions [8]): maintained certain virus activity
